# ChEMBL document CHEMBL3124791 (J Med Chem, 2014)
# The source made the active and inactive calls. No cut-off for these calls is given here.
# How the values were obtained:
# Tubulin = assay: Inhibition of tubulin (unknown origin) polymerization incubated for 15 mins prior to GTP addition measured after 20 mins by turbidimetry; assay type: protein-complex assay, Homo sapiens
# Tubulin (Homo sapiens) [1] = biological target: T1, Tubulin (Homo sapiens) (UniProt P68371+Q9H4B7+P0DPH7+P68366+Q13509+Q71U36+P04350+Q3ZCM7+P07437+P68363+Q9BQE3+Q6PEY2+Q13885+Q9BVA1+Q9BUF5); assay: Displacement of [3H]colchine from tubulin (unknown origin) at 1 uM after 10 mins; assay type: protein-complex assay
# DU-145 = assay: Cytotoxicity against human DU145 cells by SRB assay; assay type: functional
# Procedure, shortened: (§1)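 Sulforhodamine B growth assay across A-549, KB, P-gp-expressing KBvin and DU145 lines. […] Mean ± SD, at least triplicate.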
# Tubulin (Homo sapiens) [2] = biological target: T1, Tubulin (Homo sapiens); assay: Displacement of [3H]colchine from tubulin (unknown origin) at 5 uM after 10 mins; assay type: protein-complex assay
# Liver microsome = assay: Half life in human liver microsomes at 1 uM by LC-MS analysis; assay type: ADME
# [3] = Cytotoxicity against human KBVIN cells by SRB assay; assay type: functional; procedure, shortened: as §1
# [4] = Aqueous solubility of the compound in phosphate buffer at pH 7.4 after 4 hrs by HPLC-UV method; assay type: physicochemical; conditions: pH 7.4, 4 h
# Mus musculus [5] = assay: Toxicity in athymic Balb/c nu/nu mouse xenografted with human MCF7 cells assessed as change in body weight at 4 mg/kg, iv administered as Q3D X 6 regimen (reference value: 0.10%); assay type: organism-based; parameters: dose 4 mg/kg, route intravenous; conditions: in vivo
# Procedure, shortened: (§2)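 At 100–300 mm3 tumors, mice sorted into treated and control groups (n = 7). Dosing 4 mg/kg i.v. every 3 days; vehicle 5% PEG400/PBS. Stopped when control tumors reached about 1500 mm3; tumors excised and weighed. Inhibitory rate = [1 − mean treated/control tumor weight] × 100; body weight and deaths recorded.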
# KB = assay: Cytotoxicity against human KB cells by SRB assay; assay type: functional; procedure, shortened: as §1
# A549 [6] = assay: Cytotoxicity against human A549 cells by SRB assay; assay type: functional; procedure, shortened: as §1
# Mus musculus [7] = assay: Toxicity in athymic Balb/c nu/nu mouse xenografted with human MCF7 cells assessed as death at 4 mg/kg, iv administered as Q3D X 6 regimen; assay type: organism-based; parameters: dose 4 mg/kg, route intravenous; conditions: in vivo; procedure, shortened: as §2
# MCF7 = assay: Antitumor activity against human MCF7 cells xenografted in athymic Balb/c nu/nu mouse assessed as tumor growth inhibition at 4 mg/kg, iv administered as Q3D X 6 regimen; assay type: functional; procedure, shortened: as §2
# Tubulin (Homo sapiens) [8] = biological target: T1, Tubulin (Homo sapiens); assay: Inhibition of tubulin polymerization in human A549 cells assessed as disappearance of microtubule network at 100 nM after 24 hrs by Hoechst 33342 staining-based immunocytochemistry relative to control; assay type: cell-based
# A549 [9] = assay: Cell cycle arrest in human A549 cells assessed as accumulation at G2/M phase after 24 hrs by propidium iodide staining-based FACS analysis; assay type: functional
# A549 [10] = assay: Cell cycle arrest in human A549 cells assessed as accumulation at G2/M phase at 300 nM after 24 hrs by propidium iodide staining-based FACS analysis; assay type: functional
# Canis lupus familiaris [11] = organism: Canis lupus familiaris; conditions: 10 uM
# Canis lupus familiaris [12] = organism: Canis lupus familiaris; assay: Competitive inhibition of dog brain tubulin using BODIPY FL-vinblastine as substrate at 30 to 100 uM incubated for 30 mins prior to substrate addition measured after 30 mins by fluorescence assay
# Procedure, shortened: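 Tubulin 4 μM from fresh dog brain in 25 mM PIPES pH 6.8, 1 mM EGTA, 3 mM MgCl2, preincubated with compound (10, 30, 100 μM) 30 min at 37 °C. BODIPY FL-vinblastine 2 μM then added for another 30 min. Fluorescence (ex 470/em 515 nm) decrease converted to % inhibition. Mean ± SD of at least three independent experiments.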
# Tubulin (Homo sapiens) [13] = biological target: T1, Tubulin (Homo sapiens); assay: Inhibition of tubulin polymerization in human A549 cells assessed as disappearance of microtubule network at 3 nM after 24 hrs by Hoechst 33342 staining-based immunocytochemistry relative to control; assay type: cell-based
# Procedure, shortened: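 A549 cells exposed to compound 24 h (0.1% DMSO control), fixed in 4% paraformaldehyde, permeabilized with 0.1% Triton X-100, blocked with 5% BSA. Stained with anti-α-tubulin (1:2000, 2 h) and a fluorescent anti-mouse secondary (1 h), nuclei with Hoechst 33342. Imaged at 20× for microtubule network loss.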
# A549 [14] = assay: Cell cycle arrest in human A549 cells assessed as accumulation at G2/M phase at 3 nM after 24 hrs by propidium iodide staining-based FACS analysis; assay type: functional
# Procedure, shortened: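 A549 cells treated 24 h (0.1% DMSO control), washed in PBS, fixed in 70% ice-cold ethanol at 4 °C for 24 h. RNase (0.05 mg/mL, 37 °C, 30 min), then propidium iodide 0.05 mg/mL for 30 min at rt in the dark. Cell-cycle distribution read by flow cytometry.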
# [15] = (§3) Competitive inhibition of dog brain tubulin using colchicine as substrate incubated for 45 mins prior to substrate addition measured after 45 mins by fluorescence assay; parameters: species or system Canis lupus familiaris
# Procedure, shortened: (§4)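 Dog brain tubulin 4 μM in 25 mM PIPES pH 6.8, 1 mM EGTA, 3 mM MgCl2, preincubated with compound (0.1–10 μM) 45 min at 37 °C. […] Mean ± SD, at least three replicates.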
# Canis lupus familiaris [16] = organism: Canis lupus familiaris; assay: as §3; procedure, shortened: as §4
smiles,measurement,setting,value
COc1ccc2c(c1)N(C)C(=O)CN2c1nc(C)nc2ccccc12,IC50,Tubulin,1300 nM
same,inhibition,Tubulin (Homo sapiens) [1],82%
same,GI50,DU-145,22 nM
same,inhibition,Tubulin (Homo sapiens) [2],96%
same,t1/2,Liver microsome,22 min
same,GI50,[3],25 nM
same,solubility,[4],4.2 µg/mL
same,Activity,Mus musculus [5],2.28%
same,GI50,KB,17 nM
same,GI50,A549 [6],19 nM
same,Activity,Mus musculus [7],Non-toxic
same,inhibition in vivo at 4 mg/kg,MCF7,51%
CC(=O)O[C@H]1C(=O)[C@@]2(C)[C@H]([C@H](OC(=O)c3ccccc3)[C@]3(O)C[C@H](OC(=O)[C@H](O)[C@@H](NC(=O)c4ccccc4)c4ccccc4)C(C)=C1C3(C)C)[C@]1(OC(C)=O)CO[C@@H]1C[C@@H]2O [PACLITAXEL],GI50,DU-145,6 nM
same,GI50,[3],1210 nM
same,inhibition,Tubulin (Homo sapiens) [8],inactive
same,GI50,KB,6.4 nM
same,GI50,A549 [6],7.6 nM
Cc1ccc2c(c1)CCCN2c1nc(C)nc2ccccc12,GI50,DU-145,187 nM
same,GI50,[3],176 nM
same,GI50,KB,204 nM
same,GI50,A549 [6],211 nM
COc1cc2c(c(OC)c1OC)-c1ccc(OC)c(=O)cc1[C@@H](NC(C)=O)CC2,Activity,A549 [9],Dose-dependent effect
same,Activity,A549 [10],Active
COc1ccc2c(c1)CCCCN2c1nc(C)nc2ccccc12,IC50,Tubulin,870 nM
same,inhibition,Tubulin (Homo sapiens) [1],46%
same,GI50,DU-145,18 nM
same,inhibition,Tubulin (Homo sapiens) [2],89%
same,t1/2,Liver microsome,24.85 min
same,GI50,[3],20 nM
same,solubility,[4],2.94 µg/mL
same,GI50,KB,19 nM
same,GI50,A549 [6],21 nM
COc1ccc2c(c1)CCCN2c1nc(C)nc2ccccc12,Activity,Mus musculus [5],-15.7%
same,inhibition in vivo at 4 mg/kg,MCF7,47.3%
COc1ccc2c(c1)CCCN(c1nc(Cl)nc3ccccc13)C2,GI50,DU-145,6810 nM
same,GI50,[3],5450 nM
same,GI50,KB,11300 nM
same,GI50,A549 [6],7570 nM
COc1ccc2c(c1)OCCN2c1nc(C)nc2ccccc12,GI50,DU-145,198 nM
same,GI50,[3],169 nM
same,GI50,KB,211 nM
same,GI50,A549 [6],189 nM
CC[C@]1(O)C[C@H]2CN(CCc3c([nH]c4ccccc34)[C@@](C(=O)OC)(c3cc4c(cc3OC)N(C=O)[C@H]3[C@@](O)(C(=O)OC)[C@H](OC(C)=O)[C@]5(CC)C=CCN6CC[C@]43[C@@H]65)C2)C1,inhibition,Canis lupus familiaris [11],50%
COc1ccc2c(c1)CCCCN2c1nc(Cl)nc2ccccc12,GI50,DU-145,165 nM
same,GI50,[3],197 nM
same,GI50,KB,227 nM
same,GI50,A549 [6],191 nM
COc1ccc2c(c1)OCCN2c1nc(Cl)nc2ccccc12,GI50,DU-145,169 nM
same,GI50,[3],195 nM
same,GI50,KB,153 nM
same,GI50,A549 [6],199 nM
COc1ccc2c(c1)CCN2c1nc(Cl)nc2ccccc12,GI50,DU-145,165 nM
same,GI50,[3],197 nM
same,GI50,KB,227 nM
same,GI50,A549 [6],233 nM
COc1ccc2c(c1)NC(=O)CN2c1nc(C)nc2ccccc12,inhibition,Tubulin (Homo sapiens) [1],93%
same,GI50,DU-145,1.9 nM
same,inhibition,Tubulin (Homo sapiens) [2],99%
same,Activity,A549 [9],Dose-dependent effect
same,t1/2,Liver microsome,54.81 min
same,GI50,[3],2.2 nM
same,inhibition,Canis lupus familiaris [12],inactive
same,GI50,KB,2.3 nM
same,GI50,A549 [6],3.2 nM
same,inhibition,Tubulin (Homo sapiens) [13],Active
same,Activity,A549 [14],Active
same,Activity,Mus musculus [7],Toxic
same,IC50,[15],550 nM
same,inhibition,Canis lupus familiaris [16],Dose-dependent effect
COc1ccc2c(c1)CCCN(c1nc(C)nc3ccccc13)C2,GI50,DU-145,14600 nM
same,GI50,[3],14800 nM
same,GI50,KB,19600 nM
same,GI50,A549 [6],16700 nM
COc1ccc2c(c1)C(=O)CCN2c1nc(Cl)nc2ccccc12,GI50,DU-145,31 nM
same,GI50,[3],33 nM
same,GI50,KB,28 nM
same,GI50,A549 [6],27 nM
Cc1ccc2c(c1)CCCN2c1nc(Cl)nc2ccccc12,GI50,DU-145,57 nM
same,GI50,[3],46 nM
same,GI50,KB,48 nM
same,GI50,A549 [6],43 nM
COc1ccc2c(c1)C(=O)CCN2c1nc(C)nc2ccccc12,IC50,Tubulin,940 nM
same,inhibition,Tubulin (Homo sapiens) [1],56%
same,GI50,DU-145,21 nM
same,inhibition,Tubulin (Homo sapiens) [2],87%
same,t1/2,Liver microsome,20.89 min
same,GI50,[3],21 nM
same,solubility,[4],1.21 µg/mL
same,GI50,KB,19 nM
same,GI50,A549 [6],24 nM
COc1ccc2c(c1)CCN2c1nc(C)nc2ccccc12,GI50,DU-145,243 nM
same,GI50,[3],216 nM
same,GI50,KB,320 nM
same,GI50,A549 [6],268 nM
COc1ccc2c(c1)C(O)CCN2c1nc(C)nc2ccccc12 (centres undefined),IC50,Tubulin,970 nM
same,inhibition,Tubulin (Homo sapiens) [1],75%
same,inhibition,Tubulin (Homo sapiens) [2],94%
same,t1/2,Liver microsome,42.44 min
same,GI50,[3],17 nM
same,solubility,[4],8.72 µg/mL
same,GI50,KB,18 nM
same,GI50,A549 [6],19 nM
COc1ccc2c(c1)CCCN2c1nc(Cl)nc2ccccc12,Activity,Mus musculus [5],-7.9%
same,Activity,Mus musculus [7],Non-toxic
same,inhibition in vivo at 4 mg/kg,MCF7,22.9%
Cc1nc(N2CCCc3cc(Br)ccc32)c2ccccc2n1,GI50,DU-145,198 nM
same,GI50,[3],169 nM
same,GI50,KB,178 nM
same,GI50,A549 [6],211 nM
